Results published in ChEMBL document CHEMBL1828547, “Synthesis and antimalarial activity of 2-guanidino-4-oxoimidazoline derivatives” (J Med Chem, 2011).
In brackets after ≈: the same amount, converted by molar mass. Activity calls are given as the source filed them. The calls are words filed in the database; no cut-off is given here.

Assays:
Plasmodium berghei [1] = test: Antimalarial activity against Plasmodium berghei […] mouse model assessed as causal prophylactic activity at 40 mg/kg, po administered one day before infection, on day of infection and one day post infection; format: functional, organism-based; set-up: dose 40 mg/kg
How it was run: (§1)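 Sporozoite-challenged exoerythrocytic mouse model using P. berghei. Compound ground and suspended in hydroxyethylcellulose with Tween 80 for oral dosing, given once daily for 3 consecutive days: day before, 4 h before, and day after sporozoite inoculation. Dose in (mg/kg)/day. Mice are scored for protection (causal prophylaxis) and for delay in patency.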

Plasmodium falciparum [2] = test: Antimalarial activity against blood stage Plasmodium falciparum D6 assessed as [3H]-hypoxanthine uptake after 24 hrs by scintillation counting; format: functional, organism-based
Plasmodium berghei [3] = test: Antimalarial activity against Plasmodium berghei […] mouse model assessed as delay in patency time at 160 mg/kg, po administered one day before infection, on day of infection and one day post infection; format: functional; how it was run: as §1
Plasmodium cynomolgi [4] = test: Antimalarial activity against Plasmodium cynomolgi infected in rhesus monkey assessed as delay in patency time at 50 mg/kg, po administered one day before infection, on day of infection followed by 1 day post infection; format: functional
How it was run: (§2)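 Rhesus monkeys challenged with P. cynomolgi sporozoites. Oral dosing on days −1, 0 and 1 in HECT or MC vehicle, with dose in (mg/kg)/day. Read-out is the first day of patency and the delay in patency relative to vehicle-treated controls.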

Plasmodium falciparum [5] = test: Antimalarial activity against blood stage Plasmodium falciparum TM91C235 assessed as [3H]-hypoxanthine uptake after 24 hrs by scintillation counting; format: functional, organism-based
[6] = Metabolic stability in human assessed as half life at 160 mg/kg, po by LC-MS/MS analysis; format: ADME, organism-based; set-up: dose 160 mg/kg, route oral
Plasmodium falciparum [7] = test: Antimalarial activity against blood stage Plasmodium falciparum W2 assessed as [3H]-hypoxanthine uptake after 24 hrs by scintillation counting; format: functional, organism-based
[8] = Metabolic stability in mouse assessed as half life at 160 mg/kg, po by LC-MS/MS analysis; format: ADME, organism-based; set-up: dose 160 mg/kg, route oral
[9] = Metabolic stability in human assessed as half life at 320 mg/kg, po by LC-MS/MS analysis; format: ADME, organism-based; set-up: dose 320 mg/kg, route oral
Plasmodium berghei [10] = test: Antimalarial activity against Plasmodium berghei […] mouse model assessed as causal prophylactic activity at 160 mg/kg, po administered one day before infection, on day of infection and one day post infection; format: functional, organism-based; set-up: dose 160 mg/kg; how it was run: as §1
[11] = Metabolic stability in mouse assessed as half life at 320 mg/kg, po by LC-MS/MS analysis; format: ADME, organism-based; set-up: dose 320 mg/kg, route oral; settings: in vivo
Plasmodium berghei [12] = test: Antimalarial activity against Plasmodium berghei […] mouse model assessed as delay in patency time at 320 mg/kg, po administered one day before infection, on day of infection and one day post infection; format: functional; how it was run: as §1
Plasmodium cynomolgi [13] = test: Antimalarial activity against Plasmodium cynomolgi infected in rhesus monkey assessed as delay in patency time at 0.316 mg/kg, po administered one day before infection, on day of infection followed by 1 day post infection; format: functional; how it was run: as §2
Plasmodium berghei [14] = test: Antimalarial activity against Plasmodium berghei […] mouse model assessed as causal prophylactic activity at 320 mg/kg, po administered one day before infection, on day of infection and one day post infection; format: functional, organism-based; set-up: dose 320 mg/kg
How it was run: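 Sporozoite-inoculated P. berghei exoerythrocytic (EE) mouse model. Compound ground and suspended in hydroxyethylcellulose plus Tween 80 for oral dosing, given once daily for 3 consecutive days: day before, 4 h before, and day after sporozoite inoculation (days −1, 0, 1). Dose in (mg/kg)/day. Read-out is mice protected per group (causal prophylaxis) or delay in patency.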

Plasmodium berghei [15] = test: Antimalarial activity against Plasmodium berghei […] mouse model assessed as delay in patency time at 40 mg/kg, po administered one day before infection, on day of infection and one day post infection; format: functional; how it was run: as §1

IC50 (Plasmodium falciparum [2]) [µg/mL] | IC50 (Plasmodium falciparum [5]) [µg/mL] | half-life [6] [min] | IC50 (Plasmodium falciparum [7]) [µg/mL] | half-life [8] [min] | half-life [9] [min] | half-life [11] [min] | SMILES | Activity (Plasmodium berghei [1]) | Time (Plasmodium berghei [3]) [days] | Time (Plasmodium cynomolgi [4]) [days] | Activity (Plasmodium berghei [10]) | Time (Plasmodium berghei [12]) [days] | Time (Plasmodium cynomolgi [13]) [days] | Activity (Plasmodium berghei [14]) | Time (Plasmodium berghei [15]) [days]
3.19 (≈ 7.74 µM) | > 1.28 | > 60 | 4.9 (≈ 11.9 µM) | > 60 |  |  | CC(C)N1CC(=O)N=C1N/C(=N\C(=O)C(C)(C)C)Nc1ccc(Cl)c(Cl)c1 | inactive | 3 | 0 |  |  |  |  | 
3.38 (≈ 9.49 µM) | 3.01 (≈ 8.45 µM) |  | 2.27 (≈ 6.37 µM) |  |  |  | CC/N=C(\NC1=NC(=O)CN1C(C)C)Nc1ccc(Cl)c(Cl)c1 |  |  |  |  |  |  |  | 
2.86 (≈ 7.15 µM) |  |  | 2.8 (≈ 7 µM) |  | 34.3 | > 60 | CCOC(=O)/N=C(\NC1=NC(=O)CN1C(C)C)Nc1ccc(Cl)c(Cl)c1 |  | 2 |  | inactive | 2 |  |  | 
2.9 (≈ 6.56 µM) | > 5 | < 10 | > 5 | < 10 |  |  | CC(C)(C)OC(=O)/N=C(\NC1=NC(=O)CN1C(C)(C)C)Nc1ccc(Cl)c(Cl)c1 |  |  |  | Active |  |  |  | 
2.75 (≈ 8.04 µM) | > 5 | > 60 | 1.01 (≈ 2.95 µM) | > 60 |  |  | CC(C)(C)N1CC(=O)N=C1NC(=N)Nc1ccc(Cl)c(Cl)c1 |  | 2 |  |  |  |  | Active | 
3 (≈ 7.81 µM) | 5.2 (≈ 13.5 µM) | 39.7 | 1.49 (≈ 3.88 µM) | 1.72 |  |  | CC(C)N1CC(=O)N=C1N/C(=N\C(C)(C)C)Nc1ccc(Cl)c(Cl)c1 |  |  |  | inactive |  |  |  | 
3.42 (≈ 10.4 µM) | 3.31 (≈ 10.1 µM) | > 60 | 2.57 (≈ 7.83 µM) | 40 |  |  | CC(C)N1CC(=O)N=C1NC(=N)Nc1ccc(Cl)c(Cl)c1 |  |  |  | inactive |  |  |  | 6

Continued, compound first:

SMILES | IC50 (Plasmodium falciparum [2]) [µg/mL] | IC50 (Plasmodium falciparum [5]) [µg/mL] | half-life [6] [min] | IC50 (Plasmodium falciparum [7]) [µg/mL] | half-life [8] [min] | half-life [9] [min] | half-life [11] [min] | Activity (Plasmodium berghei [1]) | Time (Plasmodium berghei [3]) [days] | Time (Plasmodium cynomolgi [4]) [days] | Activity (Plasmodium berghei [10]) | Time (Plasmodium berghei [12]) [days] | Time (Plasmodium cynomolgi [13]) [days] | Activity (Plasmodium berghei [14]) | Time (Plasmodium berghei [15]) [days]
CC/N=C(\NC1=NC(=O)CN1c1ccc(Cl)c(Cl)c1)Nc1ccc(Cl)c(Cl)c1 | 2.6 (≈ 5.66 µM) | > 5 |  | > 5 | > 60 | > 60 |  |  |  |  | inactive |  |  |  | 
CCC(CC)C(=O)/N=C(\NC1=NC(=O)CN1c1cccc(Cl)c1Cl)NC(C)C | 0.78 (≈ 1.83 µM) |  |  | 1.55 (≈ 3.64 µM) |  | 59.2 | > 60 |  |  |  |  | 2 |  |  | 
CC(C)N1CC(=O)N=C1N/C(=N/c1ccc(Cl)c(Cl)c1)N1CCCCC1 | > 5 |  | 28 | 1.98 (≈ 5 µM) | 18 |  |  |  |  |  | inactive |  |  |  | 
COc1cc(C)c2c(Oc3cccc(C(F)(F)F)c3)c(OC)cc(NC(C)CCCN)c2n1 (stereo not given) [TAFENOQUINE] |  |  |  |  |  |  |  |  |  |  |  |  | 2 |  | 
CC(C)N1CC(=O)N=C1N/C(=N/c1ccc(Cl)c(Cl)c1)N1CCCC1 | > 5 | > 5 | > 60 | 2.2 (≈ 5.75 µM) | > 60 |  |  |  | 2 |  |  |  |  |  | 
CC(C)N/C(=N/C(=O)OC(C)(C)C)NC1=NC(=O)CN1c1cccc(Cl)c1Cl | 0.56 (≈ 1.31 µM) | 0.9 (≈ 2.1 µM) |  | 0.63 (≈ 1.47 µM) |  | > 60 | > 60 |  |  |  |  |  |  |  | 
CC(C)/N=C(\NC1=NC(=O)CN1c1ccc(Cl)c(Cl)c1)Nc1ccc(Cl)c(Cl)c1 | 1.66 (≈ 3.51 µM) | 2.83 (≈ 5.98 µM) | 39.2 | 2.86 (≈ 6.04 µM) | 27.2 |  |  |  |  |  | inactive | 1 |  | inactive | 
